Screening results (PubChem)
PABP FP inh: PABP-poly(A) binding inhibition; hit rate 1% among 290,000; PABP-poly(A) RNA binding, fluorescence polarization; inhibition, % at 35 µM; P11940;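 also: calls also rest on retests at 20 µM and on dose response follow-up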
NS3 helicase inh: inhibitors of Hepatitis C virus NS3 helicase. AID 1800. hit rate 0.56% among 290,000. NS3 helicase DNA unwinding, Cy5 molecular beacon fluorescence. inhibition, % at 10.9 µM;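 active = inhibition above the mean of all tested compounds plus 3 SD, set per campaign, cut at about 35% in these data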;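 also: 0% = DMSO wells and 100% = thioflavine S control wells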
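Assay system: hepatitis C virus NS3 helicase domain fragment enzyme. Also added: annealed dual-labelled DNA beacon duplex, ATP-started. Timing: 1 h reaction at 25 °C, ATP-initiated. Technique: Cy5 fluorescence at 0 and 60 min, beacon hairpin quenching. Evaluation: % inhibition of unwinding. Replication: one well per compound.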
core dimer inh: HCV core protein dimerization inhibition; TR-FRET GST/Flag-core106 dimerization, 1536-well; inhibition, % at 5 µM; hit rate 0.33% among 300,000; AID 1899;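 active = inhibition above the mean of all tested compounds plus 3 SD, set per screening campaign, cut at about 45% in these data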
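System: GST-tagged and Flag-tagged HCV core protein residues 1-106 / Input: core106 proteins, GST 13.5 nM and Flag 17 nM / Buffer or medium: KF-containing HEPES buffer, pH 7.45, DTT, CHAPS, BSA / Probe or stimulus: Eu-anti-GST and XL665-anti-Flag labelled anti-tag antibodies / Schedule: 4 h, 22.5 °C incubation / Technique: TR-FRET 671 and 617 nm emission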
FID counter: counter-screen for HCV NS3 helicase inhibitors: DNA intercalator displacement. DNA fluorescent intercalator displacement, fluorescence. inhibition, % at 7.9 µM. hit rate 0.17% among 290,000. AID 1845; in the data active = inhibition above about 37%;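 also: 0% = vehicle and 100% = reference compound; higher means more ethidium bromide displaced from hairpin DNA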
eIF4H FP inh: inhibitors of RNA binding by human eIF4H; Q15056; eIF4H fluorescence polarization binding assay; inhibition, % at 35 µM; hit rate 0.94% among 290,000; AID 2012;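 also: calls also rest on retests at 20 µM and on dose response follow-up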
MLLE-PAM2 inh: inhibitors of microRNA-mediated deadenylation, human PABP1 MLLE binding; GST-MLLE / FITC-PAM2 fluorescence polarization; inhibition, % at 20 µM; hit rate 0.36% among 360,000; in the data active = inhibition above about 35%, passing the limit was not always enough;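 also: plate controls were DMSO wells with GST-MLLE for no effect and wells lacking GST-MLLE protein for full effect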
* hit, by the source's call; ? = inconclusive; . = no result shown; + = active, no number. Shown are actives, neighbours in structure and some others; about 2% of the full set was active somewhere. Unless noted, no rule for the calls is given here.

SMILES	PABP FP inh	NS3 helicase inh	core dimer inh	FID counter	eIF4H FP inh	MLLE-PAM2 inh
COc1ccc(S(=O)(=O)N2CCN(C(=O)CC3CC4CCC3C4)CC2)cc1 (stereo unspecified)	.	.	.	.	.	-2
Cc1nnc(NC(=O)COc2ccc3c(C)cc(=O)oc3c2)s1	21	9	79*	-4	61	7
CCOc1cccc(=O)c2c(C)n(C)c(C)c12	69*	11	11	-9	60*	23
OCCN1CCN(c2ncnc3c2ncn3[C@H]2CN(Cc3ccc(F)cc3)C[C@@H](CO)O2)CC1	.	.	.	.	.	6
Cc1cc(C)nc(SC/C=C/c2ccccc2)n1	3	4	-2	-22	0	20
CCCC(=O)N1CCC1(C)C(=O)Nc1ncc(C(=O)OC)s1 (stereo unspecified)	.	.	.	.	.	1
O=C(/C=C\c1ccco1)c1ccc(NC(=O)c2ccco2)cc1	53*	22	57*	-18	?	-1
CCN1C(=O)C2C(C1=O)N1C(c3ccccc3)C3C(=O)N(CC)C(=O)C3N1C2c1ccccc1 (stereo unspecified)	-2	2	14	-18	4	-4
OC(COc1ccccc1)Cn1c2ccccc2c2ccccc21 (stereo unspecified)	4	-13	-4	-5	10	7
COc1cc(CNC(=O)c2cc(-c3ccc(F)cc3OC)n[nH]2)cc(OC)c1	.	.	.	.	.	6
COc1ccccc1CN(C)C[C@@H]1OCc2cnnn2CCCC(=O)N([C@@H](C)CO)C[C@H]1C	.	.	.	.	.	14
COCC(C)n1c(C)cc(C(=O)COC(=O)c2ccc3c(c2)NC(=O)CS3)c1C (stereo unspecified)	-2	4	19	-14	43	39*
Cc1sc2nc(COC(=O)c3ccc(Cl)c(N)c3)[nH]c(=O)c2c1C	63*	-13	2	-13	74*	-21
Cc1cc(C)c2c(N)c(C(=O)Nc3ccccc3F)sc2n1	8	-5	-3	-10	1	20
COc1ccc(C2=NN(c3nc(-c4ccccc4)c(CC(=O)O)s3)C(c3ccco3)C2)cc1 (stereo unspecified)	-6	30	87*	-26	20	-78
Cc1cc(C(=O)COC(=O)c2ccc3c(c2)NC(=O)CS3)c(C)n1CC1CCCO1 (stereo unspecified)	-3	2	11	-20	21	19
COc1ccc(OC)c(NC(=O)c2ccc(-n3cccn3)nc2)c1	101*	-6	-5	-6	106*	-5
CS(=O)(=O)c1ccc(C(=O)Nc2ccc(N3CCCC3)cc2)c(Cl)c1	6.5*	1	-19	-3	82*	0
O=C(CCOc1ccccc1)NNC(=O)c1ccccc1	.	.	.	.	.	-1
O=C(NC(=S)Nc1ccc(CN2CCCCC2)cc1)c1ccco1	5	3	-5	2	-8	36*
CCOC(=O)C1=C(CSc2nc3c(cc2C#N)CN(C)CC3)OC(N)=C(C#N)C1c1ccc(Cl)cc1 (stereo unspecified)	?	-5	57*	2	?	-8
Cc1ccc(N2C(=O)/C(=C\c3ccco3)SC2=S)cc1	28*	31	37	-2	77*	9
COC(=O)c1ccccc1NC(=O)c1ccc2nccnc2c1	+	4	51*	1	54	-21
O=C(CNC(=O)C1CCCCC1)NC1=NCCS1	-2	3	-6	-3	-7	40*
C[C@H]1CN([C@@H](C)CO)C(=O)CCCn2nncc2CO[C@@H]1CN(C)S(=O)(=O)c1cn(C)cn1	.	.	.	.	.	9
SMILES	PABP FP inh	NS3 helicase inh	core dimer inh	FID counter	eIF4H FP inh	MLLE-PAM2 inh
CCNC(=O)C1(C)CCCN(C(=O)c2nc(C)oc2C)C1 (stereo unspecified)	.	.	.	.	.	13
N#CCCn1cc(/C=N/NC(N)=S)c(-c2ccc(-c3ccccc3)cc2)n1	86	-16	7	-20	1.9*	-35
Cc1c(C(=O)NCc2ccc3c(c2)OCCO3)sc(=O)n1Cc1ccc(C(=O)N(C)C)cc1	.	.	.	.	.	12
CCC(/C=C1\Sc2ccc(OC)cc2N1CC)=C\c1sc2ccc(OC)cc2[n+]1CCCS(=O)(=O)[O-]	4	8	-368	-40	-6	10
Cc1cc(C(F)(F)F)c2c(N)c(C(=O)Nc3cc(C)on3)sc2n1	55*	1	5	-5	59*	24
CCOc1cc(CNC2CCCC2)cc(Cl)c1OCc1ccccc1	3	-72	1	39*	2	-2
CCCNC(=O)COC(=O)c1cc(-c2ccc(OC)cc2)nc2ccccc12	51*	-15	3	-12	0	1
O=C(O)c1cccc(-n2cccc2/C=N/O)c1	63*	9	-28	-4	92*	13
CC1=C2C3OC(=O)C(C)C3CCC2(C)C=CC1=NO (stereo unspecified)	.	.	.	.	.	3
